Laboratory results as given in ChEMBL document CHEMBL5104202, “Structure-Uptake Relationship Studies of Oxazolidinones in Gram-Negative ESKAPE Pathogens” (J Med Chem, 2022).
Values after ≈ are worked out from the molar mass of the structure shown.

Experiments:
Pseudomonas aeruginosa [1] = assay: Antibacterial activity against multidrug resistant Pseudomonas aeruginosa BAA 2109 assessed as inhibition of bacterial growth incubated for 24 hrs in […] medium by twofold serial dilution method; assay type: functional
Acinetobacter baumannii [2] = assay: Antibacterial activity against multidrug resistant Acinetobacter baumannii Ab5075 assessed as inhibition of bacterial growth incubated for 24 hrs in MHI medium by twofold serial dilution method; assay type: functional
Klebsiella pneumoniae [3] = assay: Antibacterial activity against multidrug resistant Klebsiella pneumoniae ATCC13883 assessed as inhibition of bacterial growth incubated for 24 hrs in M9-MOPS medium by twofold serial dilution method; assay type: functional
Acinetobacter baumannii [4] = assay: Antibacterial activity against multidrug resistant Acinetobacter baumannii AYE assessed as inhibition of bacterial growth incubated for 24 hrs in MHI medium by twofold serial dilution method; assay type: functional
Escherichia coli [5] = assay: Antibacterial activity against Escherichia coli SQ110 DTC C2610A incubated for 24 hrs by twofold serial dilution method; assay type: functional
How it was run: (§1)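 E. coli SQDTC (TolC-deficient, single rRNA operon) carrying LZD-resistant 23S rRNA substitutions. Compounds come from 10 mM DMSO stocks and are twofold serially diluted in 96-well plates.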

Acinetobacter baumannii [6] = assay: Antibacterial activity against multidrug resistant Acinetobacter baumannii AYE assessed as inhibition of bacterial growth incubated for 24 hrs in M9-MOPS medium by twofold serial dilution method; assay type: functional
Escherichia coli [7] = assay: Antibacterial activity against Escherichia coli SQ110 DTC G2032A incubated for 24 hrs by twofold serial dilution method; assay type: functional; how it was run: as §1
Escherichia coli [8] = assay: Antibacterial activity against recombinant OM pore producing Escherichia coli assessed as inhibition of bacterial growth; assay type: functional, organism-based
Staphylococcus aureus = assay: Antibacterial activity against Staphylococcus aureus ATCC 25923 incubated for 24 hrs by twofold serial dilution method; assay type: functional
How it was run: (§2)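 MICs by twofold serial dilution in 96-well plates from 10 mM DMSO stocks. Cultures grown in the indicated media; for E. coli, A. baumannii and P. aeruginosa, inducers were 0.1% arabinose, 1% arabinose and 0.1 mM IPTG respectively.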

Klebsiella aerogenes = assay: Antibacterial activity against multidrug resistant Klebsiella aerogenes ATCC13048 assessed as inhibition of bacterial growth incubated for 24 hrs in M9-MOPS medium by twofold serial dilution method; assay type: functional
Acinetobacter baumannii [9] = assay: Antibacterial activity against efflux pump lacking/recombinant OM pore producing Acinetobacter baumannii incubated for 24 hrs by twofold serial dilution method; assay type: functional; how it was run: as §2
Pseudomonas aeruginosa [10] = assay: Antibacterial activity against wild type Pseudomonas aeruginosa assessed as inhibition of bacterial growth; assay type: functional, organism-based
Pseudomonas aeruginosa [11] = assay: Antibacterial activity against multidrug resistant Pseudomonas aeruginosa BAA 2108 assessed as inhibition of bacterial growth incubated for 24 hrs in MHI medium by twofold serial dilution method; assay type: functional
Acinetobacter baumannii [12] = assay: Antibacterial activity against recombinant OM pore producing Acinetobacter baumannii assessed as inhibition of bacterial growth; assay type: functional, organism-based
Pseudomonas aeruginosa [13] = assay: Antibacterial activity against multidrug resistant Pseudomonas aeruginosa BAA 2109 assessed as inhibition of bacterial growth incubated for 24 hrs in MHI medium by twofold serial dilution method; assay type: functional
Klebsiella pneumoniae [14] = assay: Antibacterial activity against multidrug resistant Klebsiella pneumoniae ATCC43816 assessed as inhibition of bacterial growth incubated for 24 hrs in MHI medium by twofold serial dilution method; settings: ATCC43816, 24 h
Escherichia coli [15] = assay: Antibacterial activity against efflux pump lacking Escherichia coli assessed as inhibition of bacterial growth; assay type: functional, organism-based
Klebsiella pneumoniae [16] = assay: Antibacterial activity against multidrug resistant Klebsiella pneumoniae ATCC43816 assessed as inhibition of bacterial growth incubated for 24 hrs in MHI medium by twofold serial dilution method; assay type: functional
Pseudomonas aeruginosa [17] = assay: Antibacterial activity against recombinant OM pore producing Pseudomonas aeruginosa assessed as inhibition of bacterial growth; assay type: functional, organism-based
Acinetobacter baumannii [18] = assay: Antibacterial activity against multidrug resistant Acinetobacter baumannii Ab5075 assessed as inhibition of bacterial growth incubated for 24 hrs in M9-MOPS medium by twofold serial dilution method; assay type: functional
Klebsiella pneumoniae [19] = assay: Antibacterial activity against multidrug resistant Klebsiella pneumoniae ATCC13883 assessed as inhibition of bacterial growth incubated for 24 hrs in MHI medium by twofold serial dilution method; assay type: functional
Acinetobacter baumannii [20] = assay: Antibacterial activity against efflux pump lacking/recombinant OM pore producing Acinetobacter baumannii assessed as inhibition of bacterial growth; assay type: functional, organism-based
Escherichia coli [21] = assay: Antibacterial activity against Escherichia coli SQ110 incubated for 24 hrs by twofold serial dilution method; assay type: functional; how it was run: as §2
Escherichia coli [22] = assay: Antibacterial activity against Escherichia coli SQ110 DTC incubated for 24 hrs by twofold serial dilution method; assay type: functional; how it was run: as §2
Pseudomonas aeruginosa [23] = assay: Antibacterial activity against efflux pump lacking/recombinant OM pore producing Pseudomonas aeruginosa incubated for 24 hrs by twofold serial dilution method; assay type: functional; how it was run: as §2
Escherichia coli [24] = assay: Antibacterial activity against efflux pump lacking/recombinant OM pore producing Escherichia coli assessed as inhibition of bacterial growth; assay type: functional, organism-based
Pseudomonas aeruginosa [25] = assay: Antibacterial activity against efflux pump lacking/recombinant OM pore producing Pseudomonas aeruginosa assessed as inhibition of bacterial growth; assay type: functional, organism-based
Escherichia coli [26] = assay: Antibacterial activity against wild type Escherichia coli assessed as inhibition of bacterial growth; assay type: functional, organism-based
Pseudomonas aeruginosa [27] = assay: Antibacterial activity against multidrug resistant Pseudomonas aeruginosa BAA 2108 assessed as inhibition of bacterial growth incubated for 24 hrs in M9-MOPS medium by twofold serial dilution method; assay type: functional
Escherichia coli [28] = assay: Antibacterial activity against efflux pump lacking/recombinant OM pore producing Escherichia coli incubated for 24 hrs by twofold serial dilution method; assay type: functional
How it was run: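 E. coli efflux-knockout/hyperporinated strain grown in M9 medium with 50 mM MOPS (pH 7.2) and 0.2% xylose. OM pore induced with 0.1% arabinose. Compounds come from 10 mM DMSO stocks and are twofold serially diluted in 96-well plates.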

Klebsiella pneumoniae [29] = assay: Antibacterial activity against multidrug resistant Klebsiella pneumoniae ATCC43816 assessed as inhibition of bacterial growth incubated for 24 hrs in M9-MOPS medium by twofold serial dilution method; assay type: functional
Acinetobacter baumannii [30] = assay: Antibacterial activity against wild type Acinetobacter baumannii assessed as inhibition of bacterial growth; assay type: functional, organism-based
Pseudomonas aeruginosa [31] = assay: Antibacterial activity against efflux pump lacking Pseudomonas aeruginosa assessed as inhibition of bacterial growth; assay type: functional, organism-based
Acinetobacter baumannii [32] = assay: Antibacterial activity against efflux pump lacking Acinetobacter baumannii assessed as inhibition of bacterial growth; assay type: functional, organism-based

Row | SMILES | MIC (Escherichia coli [5]) [µM] | MIC (Escherichia coli [7]) [µM] | IC50 (Escherichia coli [8]) [µM] | MIC (Staphylococcus aureus) [µM] | MIC (Acinetobacter baumannii [9]) [µM] | IC50 (Pseudomonas aeruginosa [10]) [µM] | IC50 (Acinetobacter baumannii [12]) [µM] | IC50 (Escherichia coli [15]) [µM] | IC50 (Pseudomonas aeruginosa [17]) [µM] | IC50 (Acinetobacter baumannii [20]) [µM] | MIC (Escherichia coli [21]) [µM] | MIC (Escherichia coli [22]) [µM] | MIC (Pseudomonas aeruginosa [23]) [µM] | IC50 (Escherichia coli [24]) [nM] | IC50 (Pseudomonas aeruginosa [25]) [µM] | IC50 (Escherichia coli [26]) [µM] | MIC (Escherichia coli [28]) [µM] | IC50 (Acinetobacter baumannii [30]) [µM] | IC50 (Pseudomonas aeruginosa [31]) [µM] | IC50 (Acinetobacter baumannii [32]) [µM] | other results
1 | NCc1ccc(-c2ccc(N3C[C@H](CO)OC3=O)cc2F)cc1 | 50 (≈ 15.8 µg/mL) | 100 (≈ 31.6 µg/mL) | 2.6 | 6.25 (≈ 1.98 µg/mL) | 25 | 23 | 14.3 | 1.7 | 26.3 | 8.2 | > 100 | 50 (≈ 15.8 µg/mL) | 12.5 | 2600 | 8.1 | 18.1 | > 100 | 54.5 | 3.3 | 17.7 | MIC (Pseudomonas aeruginosa [1]): > 200 µM; MIC (Acinetobacter baumannii [2]): > 200 µM; MIC (Klebsiella pneumoniae [3]): 100 µM (≈ 31.6 µg/mL); MIC (Acinetobacter baumannii [4]): > 200 µM; MIC (Acinetobacter baumannii [6]): > 200 µM; MIC (Klebsiella aerogenes): 100 µM (≈ 31.6 µg/mL); MIC (Pseudomonas aeruginosa [11]): > 200 µM; MIC (Pseudomonas aeruginosa [13]): > 200 µM; MIC (Klebsiella pneumoniae [14]): > 200 µM; MIC (Klebsiella pneumoniae [16]): > 200 µM; MIC (Acinetobacter baumannii [18]): > 200 µM; MIC (Klebsiella pneumoniae [19]): > 200 µM; MIC (Pseudomonas aeruginosa [27]): > 200 µM; MIC (Klebsiella pneumoniae [29]): 200 µM (≈ 63.3 µg/mL)
2 | O=C(O)c1ccc(-c2ccc(N3C[C@H](CO)OC3=O)cc2F)cc1 | 25 (≈ 8.28 µg/mL) | 50 (≈ 16.6 µg/mL) | > 100 | 6.25 (≈ 2.07 µg/mL) | 50 | > 100 | 55.5 | 54 | > 100 | 10.2 | > 100 | 25 (≈ 8.28 µg/mL) | > 100 | 2600 | 8.9 | > 100 | 12.5 | > 100 | > 100 | 12.8 | 
3 | O=C1O[C@@H](CO)CN1c1ccc(-c2ccc(C(F)(F)F)cc2)c(F)c1 | > 100 | > 100 | 35.3 | 3.12 (≈ 1.11 µg/mL) | 6.25 | > 100 | 41.1 | 4.1 | > 100 | 3.9 | 100 (≈ 35.5 µg/mL) | 25 (≈ 8.88 µg/mL) | > 100 | 2900 | 1.4 | 88.8 | > 100 | > 100 | 8 | 8 | 
4 | C[n+]1cccc(-c2ccc(-c3ccc(N4C[C@H](CO)OC4=O)cc3F)cc2)c1 | 25 | 50 | 7.8 | 12.5 | 25 | > 100 | 13.9 | 1.2 | 28.1 | 12.6 | > 100 | 12.5 | 25 | 2100 | 18.1 | 98.4 | 25 | > 100 | 29.7 | 29.7 | 
5 | O=C1O[C@@H](CO)CN1c1ccc(-c2ccc(OC(F)(F)F)cc2)c(F)c1 | > 100 | > 100 | 76.9 | 6.25 (≈ 2.32 µg/mL) | 25 | > 100 | 25.6 | 17.2 | > 100 | 6.4 | > 100 | 100 (≈ 37.1 µg/mL) | > 100 | 18800 | 3.1 | > 100 | > 100 | > 100 | 18.6 | 16.3 | 
